From ChEMBL document CHEMBL1153100, “Synthesis and in vivo evaluation of 3-substituted gababutins” (Bioorg Med Chem Lett, 2010)
Active and inactive are the calls of the source. No cut-off for these calls is given here.

What was measured:
Rattus norvegicus [1] = experiment: Analgesic activity in po dosed rat assessed as increase in number shocks received for 10 mins; assay type: functional; conditions: read-out: MED
Outline: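 Vogel conflict model: rats were dosed orally at different doses, then placed in a cage with a drinking tube that delivered a shock at each drink. The mean number of shocks per rat was counted over 10 min. The minimum effective dose was taken from significance versus vehicle (P <0.05).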

[2] = biological target: Voltage-dependent calcium channel alpha2delta subunit (Sus scrofa, UniProt O77773); experiment: Displacement of [3H]gabapentin from calcium channel alpha2delta in pig cerebral cortex membrane after 30 mins; assay type: cell membranes
Sequence of Voltage-dependent calcium channel alpha2delta subunit (O77773 whole entry): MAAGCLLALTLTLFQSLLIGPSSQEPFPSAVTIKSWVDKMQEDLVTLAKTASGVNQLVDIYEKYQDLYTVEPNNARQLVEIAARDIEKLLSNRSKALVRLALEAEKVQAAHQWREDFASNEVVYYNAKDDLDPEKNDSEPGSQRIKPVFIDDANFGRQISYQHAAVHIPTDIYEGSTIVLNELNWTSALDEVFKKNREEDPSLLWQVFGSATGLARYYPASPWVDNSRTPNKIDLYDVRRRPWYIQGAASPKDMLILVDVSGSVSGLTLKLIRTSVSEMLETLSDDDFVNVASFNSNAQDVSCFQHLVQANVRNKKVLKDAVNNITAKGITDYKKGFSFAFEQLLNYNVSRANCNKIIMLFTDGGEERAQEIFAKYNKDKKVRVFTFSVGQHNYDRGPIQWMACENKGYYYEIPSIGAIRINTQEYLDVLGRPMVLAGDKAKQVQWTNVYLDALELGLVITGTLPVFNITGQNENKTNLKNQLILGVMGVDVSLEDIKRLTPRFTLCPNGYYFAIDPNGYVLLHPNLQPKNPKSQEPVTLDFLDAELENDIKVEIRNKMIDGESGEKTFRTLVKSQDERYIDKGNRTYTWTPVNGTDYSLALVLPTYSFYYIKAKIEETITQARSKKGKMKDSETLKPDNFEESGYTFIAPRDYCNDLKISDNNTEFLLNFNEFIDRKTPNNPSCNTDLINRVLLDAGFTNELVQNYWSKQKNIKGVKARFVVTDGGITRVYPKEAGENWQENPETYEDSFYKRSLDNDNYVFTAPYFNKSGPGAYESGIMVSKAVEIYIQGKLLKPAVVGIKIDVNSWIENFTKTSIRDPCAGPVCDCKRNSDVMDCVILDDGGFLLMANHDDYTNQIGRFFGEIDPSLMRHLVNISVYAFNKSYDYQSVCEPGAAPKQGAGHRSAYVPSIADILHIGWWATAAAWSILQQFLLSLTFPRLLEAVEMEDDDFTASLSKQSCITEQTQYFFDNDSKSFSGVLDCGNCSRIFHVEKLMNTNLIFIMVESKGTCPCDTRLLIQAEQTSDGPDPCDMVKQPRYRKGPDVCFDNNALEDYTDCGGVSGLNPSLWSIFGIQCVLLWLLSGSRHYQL

Rattus norvegicus [3] = experiment: Antihyperalgesic effect in carrageenan-induced intrathecal dosed rat inflammatory pain model assessed as reversal of hyperalgesia; assay type: functional, organism-based
Rattus norvegicus [4] = experiment: Antihyperalgesic effect in carrageenan-induced rat inflammatory pain model assessed as reversal of hyperalgesia at 1 to 30 mg/kg, po; assay type: functional, organism-based
Outline: (§1)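 Rats received intraplantar carrageenan in the paw, and thermal hyperalgesia was allowed to form over 2 h, to a paw-withdrawal latency of 2.5 s. Test compound was then given orally. Reversal of hyperalgesia was read as the time to paw withdrawal.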

Rattus norvegicus [5] = experiment: Antihyperalgesic effect in carrageenan-induced rat inflammatory pain model assessed as reversal of hyperalgesia at 30 mg/kg, po; assay type: functional, organism-based; parameters: dose 30 mg/kg; outline: as §1

CC(C)C[C@H](CN)CC(=O)O [PREGABALIN]
minimal effective dose (Rattus norvegicus [1]): 10 mg/kg

NCC1(CC(=O)O)CCCC1 [GABABUTIN]
IC50 [2]: 420 nM

NCC1(CC(=O)O)CCC(Cc2ccccc2)C1 (mixture of isomers)
IC50 [2]: 9280 nM

CC(C)CC1CCC(CN)(CC(=O)O)C1 (mixture of isomers)
IC50 [2]: 760 nM

C[C@@H]1CCC(CN)(CC(=O)O)C1 (stereo not given in full)
IC50 [2]: 88 nM

CCC[C@H]1CCC(CN)(CC(=O)O)C1 (single isomer, unassigned)
IC50 [2]: 1200 nM

CCCCC1CCC(CN)(CC(=O)O)C1 (mixture of isomers)
IC50 [2]: 690 nM

CC(C)(C)C1CCC(CN)(CC(=O)O)C1 (mixture of isomers)
IC50 [2]: > 10000 nM

CCCC1CCC(CN)(CC(=O)O)C1 (mixture of isomers)
IC50 [2]: 69 nM

CC[C@@H]1CCC(CN)(CC(=O)O)C1 (stereo not given in full)
IC50 [2]: 53 nM

CCC[C@@H]1CCC(CN)(CC(=O)O)C1 (stereo not given in full)
IC50 [2]: 29 nM

NCC1(CC(=O)O)CCC(c2ccccc2)C1 (mixture of isomers)
IC50 [2]: 5060 nM

NCC1(CC(=O)O)CCC(CCc2ccccc2)C1 (mixture of isomers)
IC50 [2]: 6230 nM

C[C@H]1CCC(CN)(CC(=O)O)C1 (single isomer, unassigned)
IC50 [2]: 1300 nM

CC1(C)CCC(CN)(CC(=O)O)C1 (stereo not given)
IC50 [2]: 3180 nM

C[C@@H]1CC[C@](CN)(CC(=O)O)C1
Activity (Rattus norvegicus [3]): Active
Activity (Rattus norvegicus [4]): inactive
minimal effective dose (Rattus norvegicus [1]): 3 mg/kg
IC50 [2]: 30 nM

CC[C@H]1CCC(CN)(CC(=O)O)C1 (stereo not given in full)
IC50 [2]: 706 nM

CCC1CCC(CN)(CC(=O)O)C1 (mixture of isomers)
IC50 [2]: 55 nM

C[C@@H]1CC[C@@](CN)(CC(=O)O)C1
Activity (Rattus norvegicus [5]): Active
minimal effective dose (Rattus norvegicus [1]): 30 mg/kg
IC50 [2]: 71 nM

CC1CCC(CN)(CC(=O)O)C1 (mixture of isomers)
IC50 [2]: 82 nM
